Measurements: ChEMBL document CHEMBL1135725, “N-Aryl N'-hydroxyguanidines, a new class of NO-donors after selective oxidation by nitric oxide synthases: structure-activity relationship” (J Med Chem, 2002)

Legend:
[1] = molecular target: T1, Nitric oxide synthase, inducible (Mus musculus) (UniProt P29477); experiment: Nitric oxide (NO) formation during oxidation of NADPH and O2, catalyzed by NOS II detected spectrophotometrically using hemoglobin assay.; format: functional
T1 sequence (whole entry): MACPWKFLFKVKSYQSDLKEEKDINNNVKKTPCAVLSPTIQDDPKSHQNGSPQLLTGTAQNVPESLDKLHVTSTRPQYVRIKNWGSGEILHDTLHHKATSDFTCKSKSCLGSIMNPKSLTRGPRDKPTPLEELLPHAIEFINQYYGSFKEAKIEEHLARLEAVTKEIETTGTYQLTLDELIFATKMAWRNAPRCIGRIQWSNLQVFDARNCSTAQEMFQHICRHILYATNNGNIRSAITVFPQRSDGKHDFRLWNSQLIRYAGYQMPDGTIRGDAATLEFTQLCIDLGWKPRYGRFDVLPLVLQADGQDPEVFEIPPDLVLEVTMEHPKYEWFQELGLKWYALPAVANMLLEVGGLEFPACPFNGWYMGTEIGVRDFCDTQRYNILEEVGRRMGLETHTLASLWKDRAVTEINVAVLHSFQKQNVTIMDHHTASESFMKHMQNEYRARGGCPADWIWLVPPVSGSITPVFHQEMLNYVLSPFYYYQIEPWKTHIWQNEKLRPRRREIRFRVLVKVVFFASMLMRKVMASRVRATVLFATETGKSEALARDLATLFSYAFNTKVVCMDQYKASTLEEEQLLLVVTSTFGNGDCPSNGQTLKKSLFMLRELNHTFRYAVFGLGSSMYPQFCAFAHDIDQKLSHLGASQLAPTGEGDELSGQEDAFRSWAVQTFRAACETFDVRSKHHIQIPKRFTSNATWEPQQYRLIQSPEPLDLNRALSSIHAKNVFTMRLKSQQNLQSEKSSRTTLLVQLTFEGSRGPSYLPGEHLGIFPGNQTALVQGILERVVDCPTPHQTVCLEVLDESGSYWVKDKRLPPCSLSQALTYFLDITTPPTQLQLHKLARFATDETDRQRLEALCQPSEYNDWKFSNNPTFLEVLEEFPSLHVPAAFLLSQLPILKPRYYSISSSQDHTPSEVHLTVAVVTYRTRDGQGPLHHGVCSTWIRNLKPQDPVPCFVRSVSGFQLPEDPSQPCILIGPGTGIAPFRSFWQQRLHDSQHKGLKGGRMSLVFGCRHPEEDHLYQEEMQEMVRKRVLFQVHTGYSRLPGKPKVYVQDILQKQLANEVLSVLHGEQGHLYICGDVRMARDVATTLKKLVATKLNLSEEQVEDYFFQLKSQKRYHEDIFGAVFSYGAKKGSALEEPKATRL
How it was run: (§1)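 Purified recombinant NOS II (E. coli) at 20-30 nM was run at 37 °C in 50 mM HEPES pH 7.4 with 1 mM NADPH, 100 μM BH4, 5 mM DTT, 100 U/mL SOD, 100 U/mL catalase, 12-15 μM oxyhemoglobin and 500 μM substrate, against a buffer reference. The initial rate was followed at 401 nm (ε 34 mM⁻¹ cm⁻¹), or at 577 nm for strongly absorbing compounds (ε 14.5). Values are means ± SD of three to eight experiments.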

[2] = molecular target: Nitric oxide synthase 1 (Rattus norvegicus) (UniProt P29476); experiment: Nitric oxide (NO) formation during oxidation of NADPH and O2, catalyzed by NOS I was detected spectrophotometrically using hemoglobin assay; format: functional
How it was run: (§2)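 Hemoglobin assay with purified recombinant NOS I (rat brain, expressed in S. cerevisiae) or NOS III (E. coli), at 37 °C in 50 mM HEPES pH 7.4. The mix held 1 mM NADPH, 100 μM BH4, 5 mM DTT, SOD/catalase, oxyhemoglobin, 1 mM CaCl2, 10 μg/mL CaM and 500 μM substrate. Methemoglobin formation was read at 401 nm. Activity is given as percent of that with 500 μM NOHA, from three to five experiments.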

[3] = molecular target: T2, Nitric oxide synthase 3 (Mus musculus) (UniProt P70313); experiment: Nitric oxide (NO) formation during oxidation of NADPH and O2, catalyzed by NOS III was detected spectrophotometrically using hemoglobin assay; format: functional; how it was run: as §2
T2 sequence (whole entry): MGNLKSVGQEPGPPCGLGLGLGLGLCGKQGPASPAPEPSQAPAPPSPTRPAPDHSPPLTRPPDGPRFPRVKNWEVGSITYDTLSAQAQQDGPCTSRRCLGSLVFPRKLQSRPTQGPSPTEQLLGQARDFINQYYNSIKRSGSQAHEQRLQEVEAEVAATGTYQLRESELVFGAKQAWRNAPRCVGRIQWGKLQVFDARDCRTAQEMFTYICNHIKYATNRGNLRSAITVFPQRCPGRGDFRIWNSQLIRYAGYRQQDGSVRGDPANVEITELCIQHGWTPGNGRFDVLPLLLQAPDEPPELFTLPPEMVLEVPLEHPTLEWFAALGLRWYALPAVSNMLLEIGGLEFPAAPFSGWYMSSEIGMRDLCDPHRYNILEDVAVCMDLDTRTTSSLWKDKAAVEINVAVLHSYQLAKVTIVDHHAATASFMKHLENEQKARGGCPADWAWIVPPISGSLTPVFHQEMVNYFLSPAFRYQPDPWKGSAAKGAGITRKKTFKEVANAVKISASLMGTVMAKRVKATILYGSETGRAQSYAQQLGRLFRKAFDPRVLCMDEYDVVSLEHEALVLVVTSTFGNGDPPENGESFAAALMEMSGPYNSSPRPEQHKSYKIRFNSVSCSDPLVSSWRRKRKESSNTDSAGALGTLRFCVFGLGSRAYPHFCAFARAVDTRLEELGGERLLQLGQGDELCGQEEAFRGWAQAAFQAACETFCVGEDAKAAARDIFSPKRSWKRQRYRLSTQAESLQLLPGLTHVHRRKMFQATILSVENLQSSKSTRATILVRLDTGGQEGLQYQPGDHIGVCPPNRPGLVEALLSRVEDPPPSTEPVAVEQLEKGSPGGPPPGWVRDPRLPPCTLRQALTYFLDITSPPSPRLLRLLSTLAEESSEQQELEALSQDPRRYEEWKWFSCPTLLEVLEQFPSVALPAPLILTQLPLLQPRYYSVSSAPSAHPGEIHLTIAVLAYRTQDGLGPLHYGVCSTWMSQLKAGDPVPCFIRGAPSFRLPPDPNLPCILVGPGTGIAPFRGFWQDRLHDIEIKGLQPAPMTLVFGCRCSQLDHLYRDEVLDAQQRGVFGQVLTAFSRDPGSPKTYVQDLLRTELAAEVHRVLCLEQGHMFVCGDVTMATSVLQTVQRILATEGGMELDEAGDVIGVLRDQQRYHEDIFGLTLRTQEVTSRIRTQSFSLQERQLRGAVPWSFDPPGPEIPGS

[4] = molecular target: T1, Nitric oxide synthase, inducible (Mus musculus); experiment: (§3) Kinetic constant for NO formation during transformation of oxyhemoglobin to methemoglobin using NADPH and molecular Oxygen in the presence of (NOS II); format: functional
How it was run: (§4)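 Recombinant NOS II (E. coli-expressed, purified) assayed at 37 °C in 50 mM HEPES pH 7.4 with 1 mM NADPH, 100 μM BH4, 5 mM DTT, SOD and catalase (100 U/mL each), and 12-15 μM oxyhemoglobin. Substrate was varied from 5 μM to 2.5 mM. Enzyme level was set to keep oxyhemoglobin conversion below 30%. Kinetic constants come from the initial methemoglobin formation rate at 401 nm; three to four experiments.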

[5] = molecular target: T1, Nitric oxide synthase, inducible (Mus musculus); experiment: Nitric oxide (NO) formation during oxidation by NADPH and O2, catalyzed by NOS II was detected spectrophotometrically using hemoglobin assay; format: functional; how it was run: as §1
[6] = molecular target: T1, Nitric oxide synthase, inducible (Mus musculus); experiment: Nitric oxide (NO) formation during oxidation of NADPH and O2, catalyzed by NOS II was detected spectrophotometrically using hemoglobin assay; format: functional; how it was run: as §1
[7] = molecular target: T1, Nitric oxide synthase, inducible (Mus musculus); experiment: as §3; how it was run: as §4

Sequence of Nitric oxide synthase 1 (Rattus norvegicus) (P29476 whole entry): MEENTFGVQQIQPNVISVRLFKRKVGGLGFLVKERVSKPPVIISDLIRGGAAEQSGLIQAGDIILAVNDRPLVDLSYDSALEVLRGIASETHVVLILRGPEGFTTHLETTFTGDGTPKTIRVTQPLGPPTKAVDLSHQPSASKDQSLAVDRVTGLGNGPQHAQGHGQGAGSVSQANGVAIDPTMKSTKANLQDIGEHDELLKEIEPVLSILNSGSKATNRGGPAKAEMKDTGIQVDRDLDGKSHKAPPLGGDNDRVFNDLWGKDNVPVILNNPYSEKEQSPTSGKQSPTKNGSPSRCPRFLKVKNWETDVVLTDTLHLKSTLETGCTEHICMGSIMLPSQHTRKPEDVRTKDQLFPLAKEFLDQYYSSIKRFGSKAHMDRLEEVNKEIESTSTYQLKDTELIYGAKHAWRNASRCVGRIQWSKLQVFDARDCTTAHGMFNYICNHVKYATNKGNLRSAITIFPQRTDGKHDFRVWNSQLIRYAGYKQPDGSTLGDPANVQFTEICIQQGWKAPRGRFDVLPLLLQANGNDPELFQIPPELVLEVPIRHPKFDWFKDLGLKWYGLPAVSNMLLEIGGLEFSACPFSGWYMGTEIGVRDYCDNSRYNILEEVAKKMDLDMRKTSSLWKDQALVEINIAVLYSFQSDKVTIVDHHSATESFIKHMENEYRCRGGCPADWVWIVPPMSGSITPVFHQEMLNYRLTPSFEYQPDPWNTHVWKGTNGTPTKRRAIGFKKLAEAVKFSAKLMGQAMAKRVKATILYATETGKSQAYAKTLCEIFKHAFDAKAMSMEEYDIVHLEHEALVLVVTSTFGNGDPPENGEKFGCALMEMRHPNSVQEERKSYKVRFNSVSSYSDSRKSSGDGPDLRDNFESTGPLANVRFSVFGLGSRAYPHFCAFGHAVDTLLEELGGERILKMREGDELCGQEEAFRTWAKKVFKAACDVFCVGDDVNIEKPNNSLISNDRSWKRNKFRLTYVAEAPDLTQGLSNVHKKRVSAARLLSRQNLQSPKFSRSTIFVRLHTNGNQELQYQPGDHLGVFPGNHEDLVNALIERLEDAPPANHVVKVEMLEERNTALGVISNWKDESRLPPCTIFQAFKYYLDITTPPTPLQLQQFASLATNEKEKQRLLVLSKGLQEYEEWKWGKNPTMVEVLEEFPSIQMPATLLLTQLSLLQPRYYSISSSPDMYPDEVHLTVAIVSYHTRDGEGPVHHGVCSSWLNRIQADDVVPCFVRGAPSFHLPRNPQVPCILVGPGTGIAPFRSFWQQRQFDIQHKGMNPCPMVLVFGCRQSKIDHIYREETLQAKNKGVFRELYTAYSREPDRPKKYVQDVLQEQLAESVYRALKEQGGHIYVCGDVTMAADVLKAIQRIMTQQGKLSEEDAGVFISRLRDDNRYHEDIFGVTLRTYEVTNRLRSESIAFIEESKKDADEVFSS

Compound: COc1ccccc1/N=C(/N)NO
- NOHA [1]: 5%

Compound: COc1ccc(C(=N)NO)cc1
- NOHA [1]: < 0.2%

Compound: N/C(=N/c1ccc([N+](=O)[O-])cc1)NO
- NOHA [1]: 2%

Compound: N/C(=N/c1ccc(O)cc1)NO
- NOHA [2]: 8.5%
- NOHA [3]: < 0.2%
- NOHA [1]: 16.5%
- k cat [4]: 1.83 s⁻¹

Compound: N/C(=N/c1ccc(CC(=O)O)cc1)NO
- NOHA [1]: < 0.2%

Compound: COc1ccc(N/C(C)=N/O)cc1
- NOHA [1]: < 0.2%

Compound: N=C(NO)NCc1ccccc1
- NOHA [1]: 15%

Compound: N/C(=N/c1cccc(CO)c1)NO
- NOHA [2]: < 0.2%
- NOHA [3]: < 0.2%
- NOHA [1]: 6%

Compound: N/C(=N/c1cccc(Cl)c1)NO
- NOHA [1]: 5%

Compound: CC(C)(C)c1ccc(NC(=N)NO)cc1
- NOHA [5]: < 0.2%

Compound: N/C(=N/c1ccc(N)cc1)NO
- NOHA [2]: 4.5%
- NOHA [3]: < 0.2%
- NOHA [1]: 8%

Compound: N=C(NO)Nc1cccc(CN)c1
- NOHA [1]: 1.5%

Compound: N/C(=N/c1ccc(F)cc1)NO
- NOHA [2]: 4.5%
- NOHA [3]: < 0.2%
- NOHA [1]: 41%
- k cat [4]: 5.83 s⁻¹

Compound: N/C(=N\O)N1CCc2ccccc2C1
- NOHA [1]: < 0.2%

Compound: N/C(=N\O)NCCc1ccccc1
- NOHA [1]: 6%

Compound: N/C(=N/c1cccc(N)c1)NO
- NOHA [2]: 2.5%
- NOHA [3]: 6.5%
- NOHA [1]: 3.5%

Compound: COc1ccc(NC(=N)NO)cc1
- NOHA [2]: 3.5%
- NOHA [3]: < 0.2%
- NOHA [1]: 8%
- k cat [4]: 2.42 s⁻¹

Compound: C/C(=N/c1ccc(Cl)cc1)NO
- NOHA [1]: < 0.2%

Compound: N/C(=N\O)c1ccccc1
- NOHA [1]: < 0.2%

Compound: N/C(=N/c1ccsc1)NO
- NOHA [1]: 9.5%
- k cat [4]: 0.667 s⁻¹

Compound: COc1ccc(/C=N/O)cc1
- NOHA [1]: < 0.2%

Compound: Cc1ccc(NC(=N)NO)cc1
- NOHA [2]: < 0.2%
- NOHA [3]: < 0.2%
- NOHA [1]: 17.5%
- k cat [4]: 4.92 s⁻¹

Compound: N/C(=N/c1ccccc1Cl)NO
- NOHA [1]: 5%

Compound: C/C(=N\O)c1ccc(Cl)cc1
- NOHA [1]: < 0.2%

Compound: COc1ccc(/C(C)=N/O)cc1
- NOHA [1]: < 0.2%

Compound: N/C(=N\O)c1ccc(Cl)cc1
- NOHA [1]: < 0.2%

Compound: N/C(=N/CCCC(N)C(=O)O)NO (stereo not given)
- Activity (nM (nM of NOS)) [2]: 130
- Activity (nM (nM of NOS)) [3]: 65
- Activity (nM (nM of NOS)) [6]: 425
- k cat [4]: 7.08 s⁻¹

Compound: N/C(=N/c1ccc2c[nH]nc2c1)NO
- NOHA [1]: 2.5%

Compound: N/C(=N/c1ccc(C(F)(F)F)cc1)NO
- NOHA [1]: 0.5%

Compound: O/N=C/c1ccc(Cl)cc1
- NOHA [1]: < 0.2%

Compound: N=C(NO)Nc1ccccc1
- NOHA [2]: 1.5%
- NOHA [3]: < 0.2%
- NOHA [1]: 20%
- k cat [4]: 2.17 s⁻¹

Compound: N/C(=N/c1ccc(OCC(=O)O)cc1)NO
- NOHA [1]: < 0.2%

Compound: CC(C(=O)O)c1ccc(NC(=N)NO)cc1 (stereo not given)
- NOHA [1]: < 0.2%

Compound: N/C(=N/c1ccc(Br)cc1)NO
- NOHA [1]: 7.5%

Compound: N=C(NO)Nc1ccc(Cl)cc1
- NOHA [2]: < 0.2%
- NOHA [3]: < 0.2%
- NOHA [1]: 13%
- k cat [7]: 1.63 s⁻¹

Compound: N/C(=N/c1cccc(C(F)(F)F)c1)NO
- NOHA [1]: 2.5%

Compound: ON=C(Nc1ccccc1)Nc1ccccc1
- NOHA [1]: < 0.2%
